# OX1R antag-1: antagonists of human orexin 1 receptor (OX1R). inhibition, % at 6.6 µM. AID 485270, 2010. Orexin/Hypocretin receptor type 1 (Homo sapiens), O43613. actives 1.8% (n = 330,000). OX1R-expressing cells, FRET antagonist read-out; in the data active means inhibition mostly above about 38%, no sharp cut-off; inactive means mostly below about 40%;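 further: 0% = agonist challenge alone and 100% = reference antagonist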
# TAAR1 ag: human TAAR1 agonists, primary screen, Fluo-8 calcium fluorescence, CHO RD-HGA16 cells; activation, % at 3 µM; AID 624467, 2012; actives 0.99% (n = 360,000); vehicle wells 0%, saturating PEA agonist 100%;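 active means activation above the mean activation of all test compounds in the run plus 3 SD, cut at about 38% in these data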
# Target sequence (Q96RJ0 whole entry, looked up): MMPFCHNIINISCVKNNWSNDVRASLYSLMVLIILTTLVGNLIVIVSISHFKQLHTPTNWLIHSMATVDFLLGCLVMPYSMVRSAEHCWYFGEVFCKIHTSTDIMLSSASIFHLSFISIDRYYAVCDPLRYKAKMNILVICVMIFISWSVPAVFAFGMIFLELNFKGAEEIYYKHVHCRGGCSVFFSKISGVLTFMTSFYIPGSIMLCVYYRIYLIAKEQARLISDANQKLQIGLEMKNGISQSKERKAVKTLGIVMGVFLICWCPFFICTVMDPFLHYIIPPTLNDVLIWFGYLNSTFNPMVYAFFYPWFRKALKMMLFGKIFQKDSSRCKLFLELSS
#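 test system = CHO RD-HGA16 cells carrying human TAAR1 plus Gα16 | schedule = 17-24 h seeding, 75 min 37 °C dye, 30 min RT | compound dosing = 3 µM single concentration | control set = DMSO and PEA EC100 | replicates = n 1 | signal = Fluo-8 fluorescence, 5 s baseline then 140 s kinetic read | measure = percent activation vs PEA EC100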
# TAAR1 antag: human TAAR1 antagonists, primary screen, Fluo-8 calcium fluorescence, CHO RD-HGA16 cells; Trace amine-associated receptor 1 (Homo sapiens), Q96RJ0; antagonist; inhibition, % at 3 µM; actives 1.5% (n = 360,000); AID 624466, 2012;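 active means inhibition above a per-plate cutoff, the mean inhibition of test compounds on that plate plus 3 SD, cut at about 49% in these data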;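 further: 0% = DMSO plus EC80 beta-PEA response and 100% = DMSO alone without agonist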
#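 Test system – hTAAR1-expressing CHO RD-HGA16 cells, Gα16-coupled · Reagent – β-PEA at EC80 concentration, post-compound challenge · Compound dosing – 3 µM, single point · Timing – 140 s kinetic read after compound, 140 s after agonist · Detection – Fluo-8 intracellular calcium dye fluorescence, real-time kinetic reads · Control set – DMSO and EC80 PEA controls · Repeats – n of 1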
# CHO parental Ca: ATP-evoked calcium signal inhibitors, parental CHO, primary screen, counter-screen for OX1R antagonist project, cell-based, fluorescence, Fluo-8 calcium dye. parental CHO-K1, ATP-induced calcium, Fluo-8 fluorescence. inhibition, % at 5.6 µM. actives 0.63% (n = 330,000). AID 463079, 2010;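 active means inhibition above that plate's mean sample inhibition plus 3 SD, cut at about 26% in these data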;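 further: 0% = ATP-challenged DMSO wells and 100% = DMSO wells without ATP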
#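 Assay system – parental CHO cells · Reagent – ATP stimulus · Detection – intracellular calcium via Fluo-8 no-wash fluorescent dye · Evaluation – percent inhibition of ATP-evoked calcium rise, normalized to controls · Controls – ATP wells versus no-ATP DMSO wells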
# OX1R antag-2: OX1R (HCRTR1) antagonists, primary screen, fluorescence, CHO/OX1R cells, Fluo-8 calcium, orexin A | inhibition, % at 5 µM | Fluo-8 calcium fluorescence | actives 0.43% (n = 330,000);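 active means inhibition above its plate's threshold, mean inhibition of all tested compounds on the plate plus 3 SD, cut at about 37% in these data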;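 further: 0% = orexin A challenge wells and 100% = SB-334867-A antagonist wells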
# An asterisk follows results filed as active; x = no result given. The list is not random: actives were taken first. Their share in the collection is about 4%.
SMILES,OX1R antag-1,TAAR1 ag,TAAR1 antag,CHO parental Ca,OX1R antag-2
Cc1ccccc1NC(=O)c1ccc(-n2cncn2)nc1,7.5,3.1,7.2,-4.3,-13.0
O=C(COC(=O)c1cccc(O)c1)Nc1ccc(OC(F)F)cc1,6.6,11.0,-13.5,2.8,-9.4
CC(=O)N1CCN(c2ccc([N+](=O)[O-])c(NCc3cccnc3)c2)CC1,42.2*,1.5,-22.5,-11.9,-12.2
CN(C)CC[n+]1ccc(C(=O)c2ccccc2)cc1,52.2*,0.5,-13.8,-3.0,-11.4
C[C@@]12C(=O)N(Cc3ccccc3)CC(=O)N1[C@H](/C=C/c1ccccc1)[C@@H]1C(=O)N(c3ccccc3)C(=O)[C@@H]12,10.4,12.8,17.2,-27.7,-15.0
O=C(CSc1nnc2c(n1)[nH]c1ccccc12)N1CCCCC1,25.2,-1.0,9.1,3.8,14.8
CCCc1ncc(CN2CCCCC2C(=O)Nc2ccc(Oc3ccccc3)nc2)cn1 (stereo not drawn),16.5,-3.0,-6.0,-20.4,-38.1
C=CCC[C@H](Cc1ccc(F)cc1)C(=O)OC[C@@H](NC(=O)[C@@H](CC=C)CC(=O)N[C@@H](CO)Cc1ccccc1)C(C)(C)C,6.5,13.2,50.9*,-9.8,13.6
Cc1ccc(C(=O)N(CCc2ccccc2)Cc2ccccc2)cc1S(=O)(=O)N1CCCCC1,13.9,-0.3,39.5,34.9*,1.1
O=C(Nc1nc2ccccc2s1)c1ccc(Cl)s1,43.4*,-1.1,-9.9,-12.0,-7.9
COC(=O)C1=C(C)N(CC(C)C)C(=S)NC1c1cccc(F)c1 (stereo not drawn),x,-1.9,24.8,x,x
O=[N+]([O-])c1ccc(-c2ccc(C=Nc3cccc4ccccc34)o2)cc1,47.9*,-4.1,-3.5,4.9,-2.6
CN1C(=O)CSc2ccc(NC(=O)N3CCc4ccccc43)cc21,9.1,19.6,55.5*,0.5,8.9
CC(Sc1nc2ccccc2c(=O)n1CCc1ccc(S(N)(=O)=O)cc1)C(=O)NC(N)=O (stereo not drawn),4.2,4.8,47.1,-1.2,-11.4
Cc1cc(/C=C2\SC(=S)NC2=O)c(C)n1-c1ccccc1,45.3*,-1.3,18.7,-15.8,-18.2
O=C(/C=C/c1ccc([N+](=O)[O-])cc1)NCC1CCCO1 (stereo not drawn),58.7*,-1.8,-19.0,-12.2,-12.3
CCOc1cc(CNCCc2ccc(S(N)(=O)=O)cc2)cc(Cl)c1OCc1ccccc1,-3.6,x,x,58.4*,54.9*
C#CCN(C[C@H]1[C@H](OC(=O)Nc2c(C)noc2C)[C@H](OC(=O)Nc2c(C)noc2C)CN(C(=O)OC(C)C)N1C(=O)OC(C)C)S(=O)(=O)c1ccc(C)cc1,x,1.0,18.2,x,x
COc1ccc(Nc2ccc3c(c2)=NC2(CCCCC2)[N+]=3[O-])cc1,39.3,14.2,-20.9,-18.8,-30.2
CN(C)C(=O)CN1C(=O)NC(c2ccccc2)(c2ccccc2)C1=O,2.6,4.8,-20.1,-10.7,-7.1
O=C(N/N=C/c1ccncc1)c1cccc(NC(=O)c2ccccc2Cl)c1,20.1,16.3,50.0*,-3.2,-7.8
CC(C)(C)OC(=O)N1CCCC(C(=O)Nc2cccc(C(=O)NCCCCc3ccccc3)c2)C1 (stereo not drawn),x,12.0,55.6*,x,x
CCc1ccc(NC(=O)Cn2nc(C(F)(F)F)c3c2CCC3)cc1,23.6,1.0,-5.0,39.9*,1.1
COc1ccc2c(c1)CC/C(=C\c1ccc(OC)c(Cn3nc(C)cc3C)c1)C2=O,10.4,44.3*,23.2,-21.5,2.0
Cc1nc2ccc(NC(=O)c3ccccc3)cc2s1,15.8,4.2,1.5,-8.4,-28.7
SMILES,OX1R antag-1,TAAR1 ag,TAAR1 antag,CHO parental Ca,OX1R antag-2
S=C(SCc1cc(Cl)cc2c1OCOC2)N1CCSCC1,x,4.9,-20.4,x,x
COC(=O)C1=C(C)N(C)C(=NCc2cccc(C(F)(F)F)c2)NC1c1ccc(F)cc1 (stereo not drawn),x,15.7,21.8,x,x
FC(F)(F)c1nc2nc(Cl)c(Cl)nc2[nH]1,x,5.5,-20.5,x,x
COc1ccc(NC(=O)c2cn(-c3ccccc3)nc2-c2cc3ccccc3o2)cc1,14.3,2.0,18.0,-2.6,-12.8
CC(OC(=O)c1n[nH]c2ccccc12)C(=O)Nc1ccccc1[N+](=O)[O-] (stereo not drawn),35.7*,6.9,5.2,-25.2,11.6
COc1cc(C(=O)Nc2cccc(-c3nc4cc(C)ccc4o3)c2)cc(OC)c1OC,42.3,7.8,21.6,-16.2,-15.8
COC(=O)c1sc(-c2cccs2)cc1NC(=O)/C=C/C(=O)O,25.0,1.7,-13.7,-12.4,1.4
O=c1[nH]nc(Cc2ccc(-c3cccc(Cl)c3)o2)c2ccccc12,71.5*,13.0,30.8,38.2,55.3*
CC1(C)S[C@@H]2C(C(=O)OCc3ccccc3)NC(=O)N2C1C(=O)OCc1ccccc1 (stereo partly drawn),24.4,8.5,51.5*,-8.7,-21.9
CCN=C1NC(c2ccc(F)cc2)C(C(=O)OC)=C(C)N1Cc1ccccc1C(F)(F)F (stereo not drawn),x,14.5,-9.1,x,x
CCC(C)NC(=O)C1CCC(=O)N1CCc1ccccc1 (stereo not drawn),5.3,6.4,-10.4,-19.6,-19.8
Nc1ccc2nc3c(=O)n(CCc4ccccc4)c(=O)[nH]c3nc2c1,19.0,56.3*,24.2,35.5*,41.5*
CC(C)(C)c1ccc(C(=O)Nc2cccc(-n3cnnn3)c2)cc1,12.9,5.5,58.0*,16.2,13.8
O=C(NCc1ccc(Cl)cc1)c1ccc(-n2cccn2)nc1,12.1,41.0*,8.0,-7.2,-7.7
O=C(c1ccccc1)c1cc[n+]([O-])cc1,42.4*,14.8,11.2,-2.6,-14.3
Cc1cccn2c(=O)c3cc(C(=O)NCc4cccnc4)c(=N)n(C(C)C)c3nc12,40.7*,7.8,-2.7,13.6,-15.6
COC(=O)c1cc(NC(=O)/C=C/c2ccc3c(c2)OCO3)cc(C(=O)OC)c1,22.2,4.1,6.7,-12.6,-11.4
COc1cc(/C=N/NC(=O)C(=O)/C=C2\NC3(CCCC3)Cc3ccccc32)ccc1O,61.0*,5.5,23.7,-18.5,1.8
CCc1ccc([C@H]2[C@@H]3C(=O)C[C@@H]4C(=O)N(Cc5ccccc5)C(=O)[C@@H]4[C@@H]3CN2S(=O)(=O)c2ccc(C)cc2)cc1,x,2.6,-5.0,x,x
COc1ccccc1NS(=O)(=O)c1ccc(C(=O)N2CCCCCCC2)cc1,26.1*,21.2,15.8,-3.6,13.1
O=C(Nc1ccccc1)OC[C@@H]1C=CS(=O)(=O)N1Cc1ccc(Br)cc1,x,2.4,8.2,x,x
CC(=O)c1ccc(NC(=S)NCCc2ccc(S(N)(=O)=O)cc2)cc1,5.8,0.2,5.9,1.5,2.8
CN(CC(=O)N1CCc2ccccc21)S(=O)(=O)c1cccc2cccnc12,60.0*,8.1,37.8,-1.4,-3.5
Cc1ccccc1CSc1nnc(-c2ccco2)n1Cc1ccco1,68.1*,9.1,9.7,-26.7,4.8
Cc1[nH]c2ccccc2c1/C=C/c1nc2ccccc2c(=O)n1CCO,35.4,12.8,50.8*,3.2,-9.9
C=C1N(C)c2cc([N+](=O)[O-])c(N)cc2C1(C)C,56.3*,11.3,0.9,-7.9,-22.4
COc1ccc(-c2cnc[nH]2)cc1,5.2,6.0,-3.3,2.6,0.8
